The source made the active and inactive calls. The rule behind the calls is not given here.
How the values were obtained:
[1] = tested on: Nucleic Acid; experiment: Binding affinity to mouse PTEN mRNA assessed as melting temperature at 4 uM by thermal denaturation assay; format: nucleic-acid assay
Procedure, shortened: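 Duplex with complementary length-matched RNA; UV absorbance versus temperature curves in 100 mM Na+, 10 mM phosphate, 0.1 mM EDTA, 4 μM each strand. Tm is the average of two experiments.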

[2] = Reduction in PTEN mRNA expression in mouse bEND.3 cells after 24 hrs by qRT-PCR analysis; format: functional, cell-based; settings: for IC50: BEND3, 24 h
Procedure, shortened: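 bEnd.3 cells in DMEM/10% FBS, seeded at 1 × 10^4 cells/well the day before. Transfected 4 h at 37 °C with Lipofectin 3 μg/mL in OptiMEM, eight 1:2 dilutions (40 nM to 312.5 pM), then refed with complete medium for 24 h. PTEN RNA by qRT-PCR, normalized to cyclophilin A, as % untreated control. Triplicate plates. IC50 from sigmoidal fit, top 100%, bottom 0%.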

[3] = tested on: Mus musculus; experiment: Reduction in PTEN mRNA expression in BALB/c mouse liver at 37 mg/kg, ip administered once a week for 3 weeks measured after 72 hrs of last dose by RT-PCR analysis; format: functional, organism-based; set-up: dose 37 mg/kg
[4] = tested on: Mus musculus; experiment: Toxicity in BALB/c mouse assessed as effect on body weight at 0.5 to 14.8 mg/kg, ip administered twice a week for 3 weeks measured after 72 hrs of last dose; format: organism-based; set-up: dose 0.5-14.8 mg/kg, route intraperitoneal; settings: in vivo
Procedure, shortened: (§1)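 Male Balb/c mice, ip ASO in PBS twice weekly for 3 weeks at four dose levels. Body weight recorded before each dose. Killed 3 days after last dose. Organ weights normalized to body weight, expressed relative to the saline-treated group.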

[5] = tested on: Mus musculus; experiment: Reduction in PTEN mRNA expression in ip dosed BALB/c mouse liver administered twice a week for 3 weeks measured after 72 hrs of last dose by RT-PCR analysis; format: functional
Procedure, shortened: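 Male Balb/c mice, 6-week-old, ASO in PBS ip twice weekly for 3 weeks, four dose levels. Killed 72 h after last dose. Liver homogenized in guanidine isothiocyanate buffer, RNA column-purified. PTEN RNA by fluorescence qRT-PCR, normalized to cyclophilin A. Errors are SD.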

[6] = tested on: Mus musculus; experiment: Toxicity in BALB/c mouse assessed as effect on liver weight at 0.5 to 14.8 mg/kg, ip administered twice a week for 3 weeks measured after 72 hrs of last dose; format: organism-based; set-up: dose 0.5-14.8 mg/kg, route intraperitoneal; settings: in vivo; procedure, shortened: as §1
[7] = tested on: Mus musculus; experiment: Toxicity in BALB/c mouse assessed as effect on kidney weight at 0.5 to 14.8 mg/kg, ip administered twice a week for 3 weeks measured after 72 hrs of last dose; format: organism-based; set-up: dose 0.5-14.8 mg/kg, route intraperitoneal; settings: in vivo; procedure, shortened: as §1
[8] = tested on: Mus musculus; experiment: Toxicity in BALB/c mouse assessed as increase in spleen weight at 0.5 to 14.8 mg/kg, ip administered twice a week for 3 weeks measured after 72 hrs of last dose; format: organism-based; set-up: dose 0.5-14.8 mg/kg, route intraperitoneal; settings: in vivo; procedure, shortened: as §1
[9] = tested on: Mus musculus; experiment: Hepatotoxicity in BALB/c mouse assessed as liver ALT level at 0.5 to 14.8 mg/kg, ip administered twice a week for 3 weeks measured after 72 hrs of last dose; format: toxicity, organism-based; set-up: dose 0.5-14.8 mg/kg, route intraperitoneal; settings: in vivo
Procedure, shortened: (§2)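 Male 6-week-old Balb/c mice dosed ip in PBS twice weekly for 3 weeks: 0.7–23 mg/kg (four levels) or 0.5–14.6/14.8 mg/kg. Killed 72 h after final dose. Plasma from cardiac-puncture blood, ALT on clinical bioanalyzer. Errors are SD.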

[10] = tested on: Mus musculus; experiment: Hepatotoxicity in BALB/c mouse assessed as liver ALT level at 0.7 to 23 mg/kg, ip administered twice a week for 3 weeks measured after 72 hrs of last dose; format: toxicity, organism-based; set-up: dose 0.7-23 mg/kg, route intraperitoneal; settings: in vivo; procedure, shortened: as §2
[11] = tested on: Mus musculus; experiment: Toxicity in BALB/c mouse assessed as effect on body weight at 0.7 to 23 mg/kg, ip administered twice a week for 3 weeks measured after 72 hrs of last dose; format: organism-based; set-up: dose 0.7-23 mg/kg, route intraperitoneal; settings: in vivo; procedure, shortened: as §1
[12] = tested on: Mus musculus; experiment: Toxicity in BALB/c mouse assessed as effect on kidney weight at 0.7 to 23 mg/kg, ip administered twice a week for 3 weeks measured after 72 hrs of last dose; format: organism-based; set-up: dose 0.7-23 mg/kg, route intraperitoneal; settings: in vivo; procedure, shortened: as §1
[13] = tested on: Mus musculus; experiment: Toxicity in BALB/c mouse assessed as effect on liver weight at 0.7 to 23 mg/kg, ip administered twice a week for 3 weeks measured after 72 hrs of last dose; format: organism-based; set-up: dose 0.7-23 mg/kg, route intraperitoneal; settings: in vivo; procedure, shortened: as §1
[14] = tested on: Mus musculus; experiment: Toxicity in BALB/c mouse assessed as effect on body weight at 0.5 to 14.6 mg/kg, ip administered twice a week for 3 weeks measured after 72 hrs of last dose; format: organism-based; set-up: dose 0.5-14.6 mg/kg, route intraperitoneal; settings: in vivo; procedure, shortened: as §1
[15] = tested on: Mus musculus; experiment: Toxicity in BALB/c mouse assessed as increase in liver weight at 0.5 to 14.6 mg/kg, ip administered twice a week for 3 weeks measured after 72 hrs of last dose; format: organism-based; set-up: dose 0.5-14.6 mg/kg, route intraperitoneal; settings: in vivo; procedure, shortened: as §1
[16] = tested on: Liver; experiment: Drug level in BALB/c mouse liver assessed per gram of tissue at 37 mg/kg, ip administered once a week for 3 weeks measured after 72 hrs of last dose; format: ADME, organism-based; set-up: dose 37 mg/kg, route intraperitoneal; settings: in vivo
[17] = tested on: Mus musculus; experiment: Hepatotoxicity in BALB/c mouse assessed as increase in liver ALT level at 0.5 to 14.6 mg/kg, ip administered twice a week for 3 weeks measured after 72 hrs of last dose; format: toxicity, organism-based; set-up: dose 0.5-14.6 mg/kg, route intraperitoneal; settings: in vivo; procedure, shortened: as §2

Compound | Tm [1] [°C] | Activity [2] | IC50 [2] [nM] | Activity [3] | Activity [4] | Activity [5] | ED50 [5] [mg/kg] | Activity [6] | Activity [7] | Activity [8] | Activity [9] | Activity [10] | Activity [11] | Activity [12] | Activity [13] | Activity [14] | Activity [15] | Drug uptake [16] [µg/g] | Activity [17]
Cc1cn([C@@H]2O[C@]3(CO)CN(C)O[C@@H]2[C@@H]3OP(O)(=S)OC[C@]23CN(C)O[C@@H]([C@H](n4cc(C)c(=O)[nH]c4=O)O2)[C@@H]3OP(O)(=S)OC[C@H]2O[C@@H](n3cc(C)c(=O)[nH]c3=O)C[C@@H]2OP(O)(=S)OC[C@H]2O[C@@H](n3cnc4c(N)ncnc43)[C@H](O)[C@@H]2OP(O)(=S)OC[C@H]2O[C@@H](n3cnc4c(=O)[nH]c(N)nc43)[C@H](O)[C@@H]2OP(O)(=S)OC[C@H]2O[C@@H](n3ccc(N)nc3=O)[C@H](O)[C@@H]2OP(O)(=S)OC[C@H]2O[C@@H](n3cnc4c(N)ncnc43)[C@H](O)[C@@H]2OP(O)(=S)OC[C@H]2O[C@@H](n3ccc(N)nc3=O)[C@H](O)[C@@H]2OP(O)(=S)OC[C@H]2O[C@@H](n3cc(C)c(=O)[nH]c3=O)C[C@@H]2OP(O)(=S)OC[C@H]2O[C@@H](n3cnc4c(=O)[nH]c(N)nc43)[C@H](O)[C@@H]2OP(O)(=S)OC[C@H]2O[C@@H](n3cnc4c(=O)[nH]c(N)nc43)[C@H](O)[C@@H]2OP(O)(=S)OC[C@H]2O[C@@H](n3ccc(N)nc3=O)[C@H](O)[C@@H]2OP(O)(=S)OC[C@]23CN(C)O[C@@H]([C@H](n4cc(C)c(N)nc4=O)O2)[C@@H]3OP(O)(=S)OC[C@]23CN(C)O[C@@H]([C@H](n4cc(C)c(=O)[nH]c4=O)O2)[C@@H]3O)c(=O)nc1N (stereo not given in full) | 58.6 | Dose-dependent effect | 2.5 | Active | Non-toxic | Dose-dependent effect | 6 | Non-toxic | Non-toxic | Toxic | Non-toxic | – | – | – | – | – | – | – | –
COCCO[C@@H]1[C@H](OP(O)(=S)OC[C@H]2O[C@@H](n3cc(C)c(=O)[nH]c3=O)C[C@@H]2OP(O)(=S)OC[C@H]2O[C@@H](n3cnc4c(=O)[nH]c(N)nc43)[C@H](OCCOC)[C@@H]2OP(O)(=S)OC[C@H]2O[C@@H](n3cc(C)c(N)nc3=O)[C@H](OCCOC)[C@@H]2OP(O)(=S)OC[C@H]2O[C@@H](n3cc(C)c(=O)[nH]c3=O)C[C@@H]2OP(O)(=S)OC[C@H]2O[C@@H](n3cnc4c(N)ncnc43)[C@H](O)[C@@H]2OP(O)(=S)OC[C@H]2O[C@@H](n3cnc4c(=O)[nH]c(N)nc43)[C@H](O)[C@@H]2OP(O)(=S)OC[C@H]2O[C@@H](n3cc(C)c(N)nc3=O)C[C@@H]2OP(O)(=S)OC[C@H]2O[C@@H](n3cc(C)c(N)nc3=O)C[C@@H]2OP(O)(=S)OC[C@H]2O[C@@H](n3cc(C)c(=O)[nH]c3=O)C[C@@H]2OP(O)(=S)OC[C@H]2O[C@@H](n3cc(C)c(N)nc3=O)C[C@@H]2OP(O)(=S)OC[C@H]2O[C@@H](n3cc(C)c(=O)[nH]c3=O)C[C@@H]2OP(O)(=S)OC[C@H]2O[C@@H](n3cnc4c(=O)[nH]c(N)nc43)[C@H](O)[C@@H]2OP(O)(=S)OC[C@H]2O[C@@H](n3cnc4c(=O)[nH]c(N)nc43)[C@H](O)[C@@H]2OP(O)(=S)OC[C@H]2O[C@@H](n3cnc4c(N)ncnc43)[C@H](O)[C@@H]2OP(O)(=S)OC[C@H]2O[C@@H](n3cc(C)c(=O)[nH]c3=O)C[C@@H]2OP(O)(=S)OC[C@H]2O[C@@H](n3cc(C)c(=O)[nH]c3=O)C[C@@H]2OP(O)(=S)OC[C@H]2O[C@@H](n3cc(C)c(=O)[nH]c3=O)C[C@@H]2OP(O)(=S)OC[C@H]2O[C@@H](n3cnc4c(=O)[nH]c(N)nc43)[C@H](OCCOC)[C@@H]2OP(O)(=S)OC[C@H]2O[C@@H](n3cnc4c(N)ncnc43)[C@H](OCCOC)[C@@H]2O)[C@@H](CO)O[C@H]1n1cc(C)c(N)nc1=O (stereo not given in full) | 67.9 | Dose-dependent effect | 1 | – | – | – | 10 | – | – | – | – | Non-toxic | Non-toxic | Non-toxic | Non-toxic | – | – | – | –
Cc1cn([C@@H]2O[C@]3(CO)CO[C@@H]2[C@@H]3OP(O)(=S)OC[C@]23CC([C@H](n4cc(C)c(=O)[nH]c4=O)O2)[C@@H]3OP(O)(=S)OC[C@H]2O[C@@H](n3cc(C)c(=O)[nH]c3=O)C[C@@H]2OP(O)(=S)OC[C@H]2O[C@@H](n3cnc4c(N)ncnc43)[C@H](O)[C@@H]2OP(O)(=S)OC[C@H]2O[C@@H](n3cnc4c(=O)[nH]c(N)nc43)[C@H](O)[C@@H]2OP(O)(=S)OC[C@H]2O[C@@H](n3ccc(N)nc3=O)[C@H](O)[C@@H]2OP(O)(=S)OC[C@H]2O[C@@H](n3cnc4c(N)ncnc43)[C@H](O)[C@@H]2OP(O)(=S)OC[C@H]2O[C@@H](n3ccc(N)nc3=O)[C@H](O)[C@@H]2OP(O)(=S)OC[C@H]2O[C@@H](n3cc(C)c(=O)[nH]c3=O)C[C@@H]2OP(O)(=S)OC[C@H]2O[C@@H](n3cnc4c(=O)[nH]c(N)nc43)[C@H](O)[C@@H]2OP(O)(=S)OC[C@H]2O[C@@H](n3cnc4c(=O)[nH]c(N)nc43)[C@H](O)[C@@H]2OP(O)(=S)OC[C@H]2O[C@@H](n3ccc(N)nc3=O)[C@H](O)[C@@H]2OP(O)(=S)OC[C@]23CO[C@@H]([C@H](n4cc(C)c(N)nc4=O)O2)[C@@H]3OP(O)(=S)OC[C@]23CC([C@H](n4cc(C)c(=O)[nH]c4=O)O2)[C@@H]3O)c(=O)nc1N (stereo not given in full) | – | – | 1.3 | – | – | – | 3 | – | – | – | – | – | – | – | – | Toxic | Toxic | 30 | Toxic
